Test results as given in ChEMBL document CHEMBL4049408, “Exploration of 2-((Pyridin-4-ylmethyl)amino)nicotinamide Derivatives as Potent Reversal Agents against P-Glycoprotein-Mediated Multidrug Resistance” (J Med Chem, 2017).
Active and inactive are the calls of the source. The calls are words filed in the database; no cut-off is given here.

How the values were obtained:
[1] = tested on: K562/A02; experiment: Potentiation of cyclophosphamide-mediated cytotoxicity against human K562/A02 cells at 5 uM after 48 hrs by MTT assay; format: functional, cell-based
Summary of the method: (§1)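 K562/A02 cells given daunorubicin, paclitaxel, vinblastine (P-gp substrates) or cyclophosphamide (non-substrate), each with modulator at 5.0 µM; cytotoxicity then measured. Mean ± SD of three independent tests.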

[2] = biological target: T1, ATP-dependent translocase ABCB1 (Homo sapiens, UniProt P08183); experiment: Inhibition of ABCB1 ATPase in human ABCB1 membrane fraction assessed as decrease in ATPase activity at 0.5 uM preincubated with compound followed by addition of MgATP measured after 1 hr by luciferase reporter gene assay relative to control; format: cell membranes
T1 sequence (P08183 whole entry): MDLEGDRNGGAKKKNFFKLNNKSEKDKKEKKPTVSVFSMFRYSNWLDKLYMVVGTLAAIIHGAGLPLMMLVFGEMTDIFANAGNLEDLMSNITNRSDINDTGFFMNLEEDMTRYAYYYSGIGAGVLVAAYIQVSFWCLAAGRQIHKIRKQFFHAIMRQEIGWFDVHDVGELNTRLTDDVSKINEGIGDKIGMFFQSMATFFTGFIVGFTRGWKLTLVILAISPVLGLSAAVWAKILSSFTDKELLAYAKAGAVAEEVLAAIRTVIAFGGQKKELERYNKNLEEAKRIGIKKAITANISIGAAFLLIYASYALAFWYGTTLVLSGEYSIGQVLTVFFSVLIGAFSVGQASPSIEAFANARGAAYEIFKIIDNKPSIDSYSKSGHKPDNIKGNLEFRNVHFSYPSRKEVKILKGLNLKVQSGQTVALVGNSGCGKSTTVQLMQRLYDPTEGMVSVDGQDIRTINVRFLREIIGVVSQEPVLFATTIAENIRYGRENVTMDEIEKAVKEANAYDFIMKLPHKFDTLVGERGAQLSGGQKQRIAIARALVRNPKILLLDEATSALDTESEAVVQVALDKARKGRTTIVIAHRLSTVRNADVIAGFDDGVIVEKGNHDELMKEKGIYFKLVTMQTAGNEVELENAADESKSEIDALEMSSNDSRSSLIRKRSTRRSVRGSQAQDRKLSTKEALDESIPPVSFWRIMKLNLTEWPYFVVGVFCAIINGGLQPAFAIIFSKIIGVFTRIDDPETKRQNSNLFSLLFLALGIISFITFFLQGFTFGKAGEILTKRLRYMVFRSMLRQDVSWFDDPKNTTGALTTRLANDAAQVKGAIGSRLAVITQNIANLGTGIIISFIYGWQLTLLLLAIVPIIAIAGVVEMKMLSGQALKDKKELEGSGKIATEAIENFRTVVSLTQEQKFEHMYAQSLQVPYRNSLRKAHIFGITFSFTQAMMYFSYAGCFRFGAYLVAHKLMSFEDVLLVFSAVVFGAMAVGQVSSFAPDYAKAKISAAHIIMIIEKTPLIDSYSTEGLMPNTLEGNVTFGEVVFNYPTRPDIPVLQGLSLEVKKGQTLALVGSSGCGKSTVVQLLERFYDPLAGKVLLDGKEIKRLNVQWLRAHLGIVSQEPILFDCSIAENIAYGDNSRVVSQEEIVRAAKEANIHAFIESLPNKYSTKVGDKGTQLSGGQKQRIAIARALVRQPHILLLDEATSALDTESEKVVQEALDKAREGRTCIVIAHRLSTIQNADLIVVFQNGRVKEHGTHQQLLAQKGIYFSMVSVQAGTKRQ

[3] = biological target: T1, ATP-dependent translocase ABCB1; experiment: Inhibition of ABCB1 in human K562/A02 cells assessed as potentiation of paclitaxel-mediated cytotoxicity at 5 uM after 48 hrs by MTT assay; format: cell-based; summary of the method: as §1
[4] = biological target: T1, ATP-dependent translocase ABCB1; experiment: Inhibition of ABCB1 in human K562/A02 cells assessed as potentiation of vinblastine-mediated cytotoxicity at 5 uM after 48 hrs by MTT assay; format: cell-based; summary of the method: as §1
[5] = tested on: GES1; experiment: Cytotoxicity against human GES-1 cells after 48 hrs by MTT assay; format: cell-based; conditions: GES1, 48 h
Summary of the method: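 Survival of GES-1 cells measured across a range of compound concentrations to give the IC50. Mean ± SD of three independent tests.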

[6] = tested on: K562/A02; experiment: Cytotoxicity against human K562/A02 cells assessed as cell survival at 5 uM after 48 hrs by MTT assay relative to control; format: cell-based; conditions: k562/a02, 48 h, 5 µM
Summary of the method: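 MTT viability assay in P-gp-overexpressing, ADM-resistant K562/A02 cells, alongside parental K562. […] Values are mean ± SD of three independent tests.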

[7] = biological target: T1, ATP-dependent translocase ABCB1; experiment: (§2) Inhibition of ABCB1 in human K562/A02 cells assessed as potentiation of adriamycin-mediated cytotoxicity by measuring reduction in ADR IC50 at 5 uM preincubated for 24 hrs followed by compound washout for 6 hrs and subsequent addition of adriamycin measured after 48 hrs by MTT assay relative to control; format: cell-based
Summary of the method: (§3)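 K562/A02 cells incubated with modulator at 5.0 µM, then washed out. Adriamycin IC50 determined at 0, 6, 12 or 24 h after removal, with an unwashed comparison. Reversal fold = IC50 without inhibitor / IC50 with inhibitor. Mean ± SD of three independent tests.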

[8] = biological target: T1, ATP-dependent translocase ABCB1; experiment: Inhibition of ABCB1 in human K562/A02 cells assessed as increase in intracellular Rh123 accumulation at 5 uM up to 90 mins by flow cytometry; format: cell-based; conditions: 1.5 h
Summary of the method: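 K562/A02 cells treated with 5.0 µM modulator; Rh123-associated mean fluorescence intensity read by flow cytometry at 5, 10, 25, 30, 60 and 90 min. Untreated cells as negative control. Mean ± SD of three experiments.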

[9] = biological target: T1, ATP-dependent translocase ABCB1; experiment: Inhibition of ABCB1 in human K562/A02 cells assessed as potentiation of daunorubicin-mediated cytotoxicity at 5 uM after 48 hrs by MTT assay; format: cell-based; summary of the method: as §1
[10] = biological target: T1, ATP-dependent translocase ABCB1; experiment: Inhibition of ABCB1 in human K562/A02 cells assessed as increase in intracellular adriamycin accumulation at 1 uM after 2.5 hrs by spectrofluorimetric analysis; format: cell-based
Summary of the method: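 Intracellular adriamycin measured by its autofluorescence using spectrofluorometry after 2.5 h accumulation in K562/A02 cells. Modulator tested at concentrations up to 5.0 µM; parental K562 and untreated K562/A02 cells as comparators. Mean ± SD of three experiments.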

[11] = biological target: T1, ATP-dependent translocase ABCB1; experiment: as §2, with “for 12” for “for 6”; format: cell-based; summary of the method: as §3
[12] = Inhibition of CYP3A4 in rat liver microsomes assessed as 6beta-hydroxytestosterone formation at 40 uM using testosterone as substrate by reverse-phase HPLC analysis; format: ADME
[13] = tested on: K562/A02; experiment: Cytotoxicity against human K562/A02 cells overexpressing P-gp after 48 hrs by MTT assay; format: functional, cell-based; conditions: K562/A02, 48 h
Summary of the method: (§4)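 MTT viability in parental K562 and P-gp-overexpressing K562/A02 cells. Compound alone at a concentration series gives the IC50. Mean ± SD of three independent tests.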

[14] = tested on: K562/A02; experiment: Effect on ABCB1 level in human K562/A02 cells at 0.1 to 5 uM after 72 hrs by Western blot analysis; format: functional, cell-based
Summary of the method: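 K562/A02 cells exposed to 0.1, 1.0 or 5.0 µmol/L compound for 72 h. ABCB1 detected by western blot; band intensity expressed as a ratio to β-tubulin.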

[15] = Selectivity index, ratio of IC50 for human GES-1 cells to EC50 for inhibition of ABCB1 in human K562/A02 cells assessed as potentiation of adriamycin-induced cytotoxicity by measuring compound concentration required for reduction of ADR IC50
Summary of the method: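 SI = IC50 in GES-1 cells divided by EC50 for reversal of adriamycin resistance in K562/A02 cells.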

[16] = biological target: T1, ATP-dependent translocase ABCB1; experiment: (§5) Inhibition of ABCB1 in human K562/A02 cells assessed as potentiation of adriamycin-mediated cytotoxicity by measuring reduction in ADR IC50 at 5 uM preincubated for 24 hrs followed by compound washout and subsequent addition of adriamycin measured after 48 hrs by MTT assay relative to control; format: cell-based
Summary of the method: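 K562/A02 cells incubated with modulator at 5.0 µM, then washed out. Reversal fold = IC50 without inhibitor / IC50 with inhibitor. Mean ± SD of three independent tests.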

[17] = tested on: K562; experiment: Cytotoxicity against human K562 cells after 48 hrs by MTT assay; format: functional, cell-based; conditions: K562, 48 h; summary of the method: as §4
[18] = biological target: T1, ATP-dependent translocase ABCB1; experiment: as §5, with “washout for 24 hrs” for “washout”; format: cell-based; summary of the method: as §3
[19] = biological target: T1, ATP-dependent translocase ABCB1; experiment: Substrate activity at ABCB1 ATPase in human ABCB1 membrane fraction assessed as increase in ATPase activity at 0.5 uM preincubated with compound followed by addition of MgATP measured after 1 hr by luciferase reporter gene assay relative to control; format: cell membranes
[20] = biological target: T1, ATP-dependent translocase ABCB1; experiment: Substrate activity at ABCB1 ATPase in human ABCB1 membrane fraction assessed as increase in ATPase activity at 5 uM preincubated with compound followed by addition of MgATP measured after 1 hr by luciferase reporter gene assay relative to control; format: cell membranes
[21] = biological target: T1, ATP-dependent translocase ABCB1; experiment: Inhibition of ABCB1 in human K562/A02 cells assessed as potentiation of adriamycin-mediated cytotoxicity by measuring reduction in ADR IC50 at 5 uM after 48 hrs by MTT assay relative to control; format: cell-based
Summary of the method: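 K562/A02 cells exposed to a series of adriamycin concentrations with modulator at 5.0 µM; 0.1% DMSO as solvent control. IC50 read by MTT. Reversal fold = IC50 without inhibitor / IC50 with inhibitor. Mean ± SD of three independent tests.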

Row | Compound | fold change (FC) [7] | inhibition (INH) [8] | inhibition (INH) [10] | fold change (FC) [11] | IC50 [13] | fold change (FC) [16] | IC50 [17] | fold change (FC) [18] | further results
1 | COc1cc2c(cc1OC)CN(CCc1ccc(NC(=O)c3cccnc3NCc3ccncc3)cc1)CC2 | 20.03 | Active | Active | 14.54 | 74.9 µM | 27.98 | 55.4 µM | 7.84 | Activity [1]: inactive; inhibition (INH) [2]: Active; inhibition (INH) [3]: Active; inhibition (INH) [4]: Active; IC50 [5]: > 100 µM; Activity [6]: Non-Toxic; inhibition (INH) [9]: Active; inhibition (INH) [12]: Not Active; Activity [14]: inactive; Ratio IC50/EC50 [15]: >836.1
2 | N#CC1(c2ccc(NC(=O)c3cccnc3NCc3ccncc3)cc2)CCCC1 [RIVOCERANIB] | 6.12 | Active | Active | 3.97 | 19.8 to 20.8 µM | 7.35 | 14.9 to 15.9 µM | 2.46 | fold change (FC) [19]: 1.41; fold change (FC) [20]: 2.68; fold change (FC) [21]: 8.63 to 8.71
